pIC50: −log10 of the molar value.
Assays:
Assay type in all cases: functional, cell-based
MDA-MB-231 = assay: Cytotoxicity against human MDA-MB-231 cells assessed as reduction in cell viability measured after 48 hrs by WST assay; conditions: MDA-MB-231, 48 h
Procedure, shortened: (§1)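 Cells grown at 37 °C, 5% CO2 with 10% fetal calf serum and penicillin/streptomycin: MCF7 and MDA-MB-231 in DMEM glucose, SKBR3 in DMEM F12 glutamine. Seeded at 12×10^3 cells/well, dosed after 24 h at 5–200 μM from DMSO stocks (DMSO […]) for 48 h. Doxorubicin positive control. Read-out was 10% WST for 1 h in the dark, absorbance at 440 nm. Triplicate, % inhibition versus control, IC50 estimated.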

SK-BR-3 = assay: Cytotoxicity against human SK-BR-3 cells assessed as reduction in cell viability measured after 48 hrs by WST assay; conditions: SK-BR-3, 48 h; procedure, shortened: as §1
MCF7 = assay: Cytotoxicity against human MCF7 cells assessed as reduction in cell viability measured after 48 hrs by WST assay; conditions: MCF7, 48 h; procedure, shortened: as §1

Measured: pIC50

CC(C)=CCC/C(C)=C/C[C@]1(CC=C(C)C)C(=O)C(O)=C(C(=O)c2ccc(O)c(O)c2)C1=O
> 5.00: all assays above

CC(C)=CCC/C(C)=C/C[C@]1(CC=C(C)C)C(=O)C2=C(OC(C)(C)C[C@H]2c2occc(=O)c2O)C(C(=O)c2ccc(O)c(O)c2)=C1O
> 5.00: all assays above

CC(C)=CCC/C(C)=C/CC1(CC=C(C)C)C(=O)C(C(=O)c2ccc(O)c(O)c2)=C2OC(C)(C)C(O)C3OC23C1=O (stereo not given)
> 5.00: all assays above

CC(C)=CCC/C(C)=C/CC1(CC=C(C)C)C(=O)C(C(=O)c2ccc(O)c(O)c2)=C2OC(C)(C)CC3OC23C1=O (stereo not given)
> 5.00: all assays above

CC(C)=CCC/C(C)=C/C[C@@]1(CC=C(C)C)C(=O)C2=C(OC(C)(C)C[C@H]2c2occc(=O)c2O)C(C(=O)c2ccc(O)c(O)c2)=C1O
> 5.00: all assays above
